Laboratory results from ChEMBL document CHEMBL5058577, “EUbOPEN Chemogenomics Library 2 (Multiplex)” (2022).

Tested on: Fibroblast
Test: Multiplex assay against human fibroblast
Format: toxicity, cell-based
Outline: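 Values for tubulin, mitochondrial-mass and membrane-permeability phenotypes are per cents of cells with healthy nuclei. These cells were identified by CellPathfinder machine-learning gating of live cells that had been stained at seeding with Hoechst33342, BioTracker Green Microtubule Cytoskeleton Dye, MitoTracker Red and Annexin V Alexa Fluor 680 and imaged on a CQ1 microscope at 37°C and 5% CO2 after compound addition. The gating first set Hoechst high-intensity objects apart from normal cells, then split normal cells into healthy, pyknosed or fragmented nuclei, and pyknosed cells into mitotic or apoptotic.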

[1] = 12 h, 1 µM, compound concentration 1 uM, replicate 1
[2] = 12 h, 1 µM, compound concentration 1 uM, replicate 2
[3] = 12 h, 10 µM, compound concentration 10 uM, replicate 1
[4] = 12 h, 10 µM, compound concentration 10 uM, replicate 2
[5] = 24 h, 1 µM, compound concentration 1 uM, replicate 1
[6] = 24 h, 1 µM, compound concentration 1 uM, replicate 2
[7] = 24 h, 10 µM, compound concentration 10 uM, replicate 1
[8] = 24 h, 10 µM, compound concentration 10 uM, replicate 2
[9] = 48 h, 1 µM, compound concentration 1 uM, replicate 1
[10] = 48 h, 1 µM, compound concentration 1 uM, replicate 2
[11] = 48 h, 10 µM, compound concentration 10 uM, replicate 1
[12] = 48 h, 10 µM, compound concentration 10 uM, replicate 2

SMILES: Nc1nc(CC(=O)Nc2ccc(CCNC[C@H](O)c3ccccc3)cc2)cs1 [MIRABEGRON]
- Population Apoptotic (%) [1]: 53%
- Population Fragmented Nuclei (%) [1]: 19%
- Population Healthy Nuclei (%) [1]: 62%
- Population Hoechst High Intensity Objects (%) [1]: 5%
- Population Membrane Permeable-Phenotype (%) [1]: 0%
- Population Mitochondria Different-Phenotype (%) [1]: 6%
- Population Mitotic Cells (%) [1]: 46%
- Population Normal (%) [1]: 94%
- Population Pyknosed Nuclei (%) [1]: 18%
- Population Tubulin-Different-Phenotype (%) [1]: 25%
- Total Cell Count [1]: 164
- Population Apoptotic (%) [2]: 31%
- Population Fragmented Nuclei (%) [2]: 27%
- Population Healthy Nuclei (%) [2]: 52%
- Population Hoechst High Intensity Objects (%) [2]: 4%
- Population Membrane Permeable-Phenotype (%) [2]: 9%
- Population Mitochondria Different-Phenotype (%) [2]: 12%
- Population Mitotic Cells (%) [2]: 68%
- Population Normal (%) [2]: 95%
- Population Pyknosed Nuclei (%) [2]: 19%
- Population Tubulin-Different-Phenotype (%) [2]: 46%
- Total Cell Count [2]: 189
- Population Apoptotic (%) [3]: 46%
- Population Fragmented Nuclei (%) [3]: 15%
- Population Healthy Nuclei (%) [3]: 75%
- Population Hoechst High Intensity Objects (%) [3]: 3%
- Population Membrane Permeable-Phenotype (%) [3]: 0%
- Population Mitochondria Different-Phenotype (%) [3]: 4%
- Population Mitotic Cells (%) [3]: 53%
- Population Normal (%) [3]: 96%
- Population Pyknosed Nuclei (%) [3]: 9%
- Population Tubulin-Different-Phenotype (%) [3]: 19%
- Total Cell Count [3]: 171
- Population Apoptotic (%) [4]: 30%
- Population Fragmented Nuclei (%) [4]: 31%
- Population Healthy Nuclei (%) [4]: 41%
- Population Hoechst High Intensity Objects (%) [4]: 5%
- Population Membrane Permeable-Phenotype (%) [4]: 1%
- Population Mitochondria Different-Phenotype (%) [4]: 3%
- Population Mitotic Cells (%) [4]: 69%
- Population Normal (%) [4]: 94%
- Population Pyknosed Nuclei (%) [4]: 27%
- Population Tubulin-Different-Phenotype (%) [4]: 45%
- Total Cell Count [4]: 137
- Population Apoptotic (%) [5]: 59%
- Population Fragmented Nuclei (%) [5]: 17%
- Population Healthy Nuclei (%) [5]: 64%
- Population Hoechst High Intensity Objects (%) [5]: 5%
- Population Membrane Permeable-Phenotype (%) [5]: 1%
- Population Mitochondria Different-Phenotype (%) [5]: 4%
- Population Mitotic Cells (%) [5]: 40%
- Population Normal (%) [5]: 94%
- Population Pyknosed Nuclei (%) [5]: 18%
- Population Tubulin-Different-Phenotype (%) [5]: 28%
- Total Cell Count [5]: 156
- Population Apoptotic (%) [6]: 58%
- Population Fragmented Nuclei (%) [6]: 27%
- Population Healthy Nuclei (%) [6]: 57%
- Population Membrane Permeable-Phenotype (%) [6]: 9%
- Population Mitochondria Different-Phenotype (%) [6]: 7%
- Population Mitotic Cells (%) [6]: 41%
- Population Pyknosed Nuclei (%) [6]: 14%
- Population Tubulin-Different-Phenotype (%) [6]: 45%
- Total Cell Count [6]: 179
- Population Apoptotic (%) [7]: 53%
- Population Fragmented Nuclei (%) [7]: 15%
- Population Healthy Nuclei (%) [7]: 75%
- Population Hoechst High Intensity Objects (%) [7]: 2%
- Population Membrane Permeable-Phenotype (%) [7]: 0%
- Population Mitochondria Different-Phenotype (%) [7]: 4%
- Population Mitotic Cells (%) [7]: 46%
- Population Normal (%) [7]: 97%
- Population Pyknosed Nuclei (%) [7]: 8%
- Population Tubulin-Different-Phenotype (%) [7]: 24%
- Total Cell Count [7]: 181
- Population Apoptotic (%) [8]: 55%
- Population Fragmented Nuclei (%) [8]: 29%
- Population Healthy Nuclei (%) [8]: 48%
- Population Hoechst High Intensity Objects (%) [8]: 4%
- Population Membrane Permeable-Phenotype (%) [8]: 4%
- Population Mitochondria Different-Phenotype (%) [8]: 6%
- Population Mitotic Cells (%) [8]: 44%
- Population Normal (%) [8]: 95%
- Population Pyknosed Nuclei (%) [8]: 21%
- Population Tubulin-Different-Phenotype (%) [8]: 44%
- Total Cell Count [8]: 131
- Population Apoptotic (%) [9]: 76%
- Population Fragmented Nuclei (%) [9]: 23%
- Population Healthy Nuclei (%) [9]: 60%
- Population Hoechst High Intensity Objects (%) [9]: 7%
- Population Membrane Permeable-Phenotype (%) [9]: 2%
- Population Mitochondria Different-Phenotype (%) [9]: 6%
- Population Mitotic Cells (%) [9]: 23%
- Population Normal (%) [9]: 92%
- Population Pyknosed Nuclei (%) [9]: 15%
- Population Tubulin-Different-Phenotype (%) [9]: 28%
- Total Cell Count [9]: 176
- Population Apoptotic (%) [10]: 50%
- Population Fragmented Nuclei (%) [10]: 40%
- Population Healthy Nuclei (%) [10]: 52%
- Population Hoechst High Intensity Objects (%) [10]: 2%
- Population Membrane Permeable-Phenotype (%) [10]: 4%
- Population Mitochondria Different-Phenotype (%) [10]: 10%
- Population Mitotic Cells (%) [10]: 50%
- Population Normal (%) [10]: 97%
- Population Pyknosed Nuclei (%) [10]: 7%
- Population Tubulin-Different-Phenotype (%) [10]: 32%
- Total Cell Count [10]: 195
- Population Apoptotic (%) [11]: 64%
- Population Fragmented Nuclei (%) [11]: 18%
- Population Healthy Nuclei (%) [11]: 74%
- Population Hoechst High Intensity Objects (%) [11]: 4%
- Population Membrane Permeable-Phenotype (%) [11]: 0%
- Population Mitochondria Different-Phenotype (%) [11]: 4%
- Population Mitotic Cells (%) [11]: 35%
- Population Normal (%) [11]: 95%
- Population Pyknosed Nuclei (%) [11]: 7%
- Population Tubulin-Different-Phenotype (%) [11]: 21%
- Total Cell Count [11]: 194
- Population Apoptotic (%) [12]: 75%
- Population Fragmented Nuclei (%) [12]: 39%
- Population Healthy Nuclei (%) [12]: 48%
- Population Hoechst High Intensity Objects (%) [12]: 3%
- Population Membrane Permeable-Phenotype (%) [12]: 6%
- Population Mitochondria Different-Phenotype (%) [12]: 6%
- Population Mitotic Cells (%) [12]: 25%
- Population Normal (%) [12]: 96%
- Population Pyknosed Nuclei (%) [12]: 12%
- Population Tubulin-Different-Phenotype (%) [12]: 51%
- Total Cell Count [12]: 132
